An excerpt weighted towards active compounds, which were near 5.9% of everything screened.
IDH1 R132H inh – inhibitors of human IDH1 R132H | O75874 | IDH1 R132H reductase, diaphorase/resazurin fluorescence, 60 min | inhibition, % at 10 µM | 0.18% of 70,000 active | AID 624101; in the data active means inhibition above about 34%;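 further: 0% = DMSO and 100% = no enzyme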
T cruzi growth-1 – blocks T. cruzi growth in NIH3T3 culture; 5.9% of 77,000 active; AID 624255; T. cruzi beta-gal in NIH3T3, GalScreen luminescence, 90 h; inhibition, % at 8.34 µM;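 active means mean inhibition above about 93%, with at least 55% of replicates each passing it, limit read from the data, passing the limit was not always enough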
Pf Dd2 growth – inhibitors of Plasmodium falciparum Dd2 growth; activity change, % at 10 µM; P. falciparum Dd2 growth, SYBR Green, 72 h; stronger effect = lower value; 2.3% of 94,000 active; in the data active means activity change below about -80%
GASC1 inh – blocks human GASC-1 (KDM4C) demethylase activity | 0.15% of 96,000 active | AID 720574 | GST-KDM4C 2-372, H3K9me3 peptide, LANCE TR-FRET | Q9H3R0 | inhibition, % at 12.5 µM;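 active means mean replicate inhibition above about 25%, with at least 55% of replicates also reaching it, limit read from the data, passing the limit was not always enough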
Target sequence (Q9H3R0 2-372 limits assumed): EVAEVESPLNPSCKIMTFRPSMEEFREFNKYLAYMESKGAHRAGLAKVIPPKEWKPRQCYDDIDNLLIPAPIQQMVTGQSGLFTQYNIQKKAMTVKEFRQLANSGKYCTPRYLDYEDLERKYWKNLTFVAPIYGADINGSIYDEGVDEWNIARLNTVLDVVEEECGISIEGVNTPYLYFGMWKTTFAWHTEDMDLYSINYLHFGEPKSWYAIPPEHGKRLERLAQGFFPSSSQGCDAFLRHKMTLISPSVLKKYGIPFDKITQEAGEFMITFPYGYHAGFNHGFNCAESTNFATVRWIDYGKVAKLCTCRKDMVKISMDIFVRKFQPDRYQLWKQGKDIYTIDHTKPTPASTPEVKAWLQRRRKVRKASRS
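System: N-terminal GST-fused human GASC-1 (KDM4C) fragment, residues 2-372; amount: enzyme final amount 10 nM; incubation: reaction 30 min RT, detection step 1 h RT; medium: HEPES buffer, pH 7.5, plus ascorbate; technique: LANCE TR-FRET, Eu antibody, ULight-streptavidin, EDTA, ex 340 nm, em 618/671 nm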
T cruzi growth-2 – blocks T. cruzi growth in NIH3T3 host cells; T. cruzi beta-gal in NIH3T3, GalScreen luminescence, 90 h; 72% of 5,600 active; inhibition, % at 8.35 µM; AID 651739; shares compounds with T cruzi growth-1;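 active means mean replicate inhibition above about 95% and at least 55% of replicates individually reaching it, limit read from the data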
T cruzi growth-3 – inhibitors of T. cruzi proliferation. T. cruzi beta-gal in NIH3T3, GalScreen luminescence, 90 h. 21% of 5,600 active. shares compounds with T cruzi growth-1. AID 651740. inhibition, % at 2.09 µM;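 active means mean inhibition above about 95%, with at least 55% of replicates also reaching it, limit read from the data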;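 further: plate controls were neutral control median for no effect and positive control median for full effect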
3T3 cytotox – cytotoxicity in mouse NIH/3T3 fibroblasts; shares compounds with T cruzi growth-1; NIH/3T3 viability, CellTiter-Glo ATP luminescence, 90 h; cytotoxicity (signal decrease), % at 8.35 µM; 14% of 5,600 active; AID 651742;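 active means mean signal decrease across replicates above about 35% based on untreated-well scatter, with enough replicates individually passing, limit read from the data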;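 further: 0% = median of neutral control wells and 100% = median of positive control wells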
NIH3T3 tox 2 – kills mouse NIH/3T3 fibroblasts. shares compounds with T cruzi growth-1. NIH/3T3 viability, CellTiter-Glo ATP luminescence, 90 h. inhibition, % at 24.9 µM. 56% of 5,600 active. AID 651744;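 active means mean loss of cell viability signal at or above a set limit, and enough replicates individually reaching it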;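 further: 0% = median of neutral control wells and 100% = median of positive control wells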
* hit, by the source's call; u = inconclusive; x = no result shown.

SMILES	IDH1 R132H inh	T cruzi growth-1	Pf Dd2 growth	GASC1 inh	T cruzi growth-2	T cruzi growth-3	3T3 cytotox	NIH3T3 tox 2
C/C=C1/CN2C3Cc4c([nH]c5ccc(O)cc45)C2(O)CC1C3CO (centres undefined)	-0.1	x	x	x	x	x	x	x
O=C(Cc1ccccc1)N1CCCCN2[C@H](CO)[C@@H](c3ccc(C#CC4(O)CCCC4)cc3)[C@@H]2C1	x	37.9	-5.0	-0.7	x	x	x	x
O=C(Cc1cccnc1)N1CCCCN2[C@H](C1)[C@H](c1ccc(/C=C/c3ccccc3)cc1)[C@@H]2CO	x	93.5	-9.8	-1.5	x	x	x	x
N#Cc1cccc(-c2ccc([C@@H]3[C@@H](CO)N4CCCCN(C(=O)Cc5ccncc5)C[C@@H]34)cc2)c1	x	66.3	9.6	-0.6	x	x	x	x
CC[C@]12C=CCN3CC[C@@]4(c5ccc(OC)cc5N(C)[C@H]4[C@@](O)(C(=O)OC)[C@@H]1OC(C)=O)[C@@H]32	0.0	x	x	x	x	x	x	x
OC[C@H]1[C@H]2c3ccccc3NC[C@H]2N1Cc1cccnc1	x	60.9	-10.1	-0.2	x	x	x	x
O=C(Cc1ccccc1)N1CCCCN2[C@H](CO)[C@H](c3ccc(C#Cc4ccccc4)cc3)[C@@H]2C1	x	119.8*	-24.0	2.4	102.2*	115.4*	26.8	103.3*
O=C(Cc1ccccc1)N1CCCCN2[C@@H](CO)[C@H](c3ccc(C#Cc4ccccc4)cc3)[C@@H]2C1	x	111.1*	-59.7	u	108.3*	104.9*	43.2*	103.1*
c1cncc([C@H]2CCCCN2)c1	1.5	x	x	x	x	x	x	x
COC(=O)C[C@H]1CC[C@@H]2NC[C@H](O)COC[C@H]2O1	x	105.3*	-8.5	-0.7	15.3	18.0	-7.1	15.9

Screens deposited in PubChem BioAssay by Broad Institute.
